ChEMBL document CHEMBL1127042, “Molecular size and flexibility as determinants of selectivity in the oxidation of N-methyl-4-phenyl-1,2,3,6-tetrahydropyridine analogs by monoamine oxidase A and B” (J Med Chem, 1993)
Values joined by “and” are separate entries in the source; they are usually repeats but may differ in a detail not shown here. Identical values can stand only once.

Columns and labels:
[1] = molecular target: T1, Amine oxidase [flavin-containing] A (Homo sapiens, UniProt P21397); test: Turnover number against MAO A (umol of substrate/min per umol of enzyme).
T1 sequence (P21397 whole entry): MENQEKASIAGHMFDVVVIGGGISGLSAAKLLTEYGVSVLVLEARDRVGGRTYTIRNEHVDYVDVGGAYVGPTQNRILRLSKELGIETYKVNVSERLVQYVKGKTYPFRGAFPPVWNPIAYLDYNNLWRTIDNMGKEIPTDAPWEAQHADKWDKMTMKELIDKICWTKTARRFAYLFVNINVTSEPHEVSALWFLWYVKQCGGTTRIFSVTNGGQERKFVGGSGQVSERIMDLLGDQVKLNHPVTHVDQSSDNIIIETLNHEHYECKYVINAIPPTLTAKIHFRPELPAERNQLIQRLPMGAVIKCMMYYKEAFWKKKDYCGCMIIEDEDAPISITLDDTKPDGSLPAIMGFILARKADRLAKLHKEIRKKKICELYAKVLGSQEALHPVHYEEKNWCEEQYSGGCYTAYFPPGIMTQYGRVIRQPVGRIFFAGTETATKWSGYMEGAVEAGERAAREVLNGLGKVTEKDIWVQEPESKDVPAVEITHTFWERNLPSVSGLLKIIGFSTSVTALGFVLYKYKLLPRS
Method in brief: (§1)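 Human liver MAO A expressed in yeast, purified. Initial oxidation rates measured polarographically (O2 uptake) at 30 °C in sodium phosphate buffer, pH 7.2, with 0.2% (w/v) Brij-35. Enzyme was added last to start the reaction, and its amount was set so rates were read within 60-120 s. Vmax came from double-reciprocal plots. TN was Vmax divided by flavin content. Flavin content was found from the optical density change on anaerobic reduction by kynuramine.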

[2] = molecular target: T2, Amine oxidase [flavin-containing] B (Bos taurus, UniProt P56560); test: Turnover number against MAO B (umol of substrate/min per umol of enzyme).; settings: cattle
T2 sequence (P56560 whole entry): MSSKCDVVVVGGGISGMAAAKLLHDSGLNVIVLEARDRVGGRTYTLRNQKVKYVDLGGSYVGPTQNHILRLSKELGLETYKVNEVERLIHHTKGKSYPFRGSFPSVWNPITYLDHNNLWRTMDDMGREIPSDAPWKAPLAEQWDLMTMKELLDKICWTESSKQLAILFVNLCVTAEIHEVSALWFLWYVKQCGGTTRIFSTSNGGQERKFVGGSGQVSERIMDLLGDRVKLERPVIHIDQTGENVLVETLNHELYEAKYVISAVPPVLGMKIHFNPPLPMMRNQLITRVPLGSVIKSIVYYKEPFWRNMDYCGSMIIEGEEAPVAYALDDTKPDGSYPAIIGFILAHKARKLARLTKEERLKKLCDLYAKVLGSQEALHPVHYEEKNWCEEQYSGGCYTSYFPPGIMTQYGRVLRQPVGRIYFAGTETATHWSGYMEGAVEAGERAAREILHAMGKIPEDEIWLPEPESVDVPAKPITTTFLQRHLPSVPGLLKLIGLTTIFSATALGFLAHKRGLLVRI
Method in brief: (§2)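 Beef liver MAO B, purified. Initial oxidation rates measured polarographically at 30 °C in sodium phosphate buffer, pH 7.2, with 0.2% (w/v) Brij-35. The reaction was started by adding enzyme, dosed so rates were measurable within 60-120 s. Vmax came from double-reciprocal plots. Turnover number was Vmax per flavin content. Flavin content came from the optical density change on anaerobic reduction by benzylamine.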

[3] = molecular target: T2, Amine oxidase [flavin-containing] B; test: Ratio of turnover number(TN)and Km for MAO B; settings: cattle; method in brief: as §2
[4] = molecular target: Amine oxidase [flavin-containing] A (Homo sapiens) (UniProt P21397); test: Ratio between TN and Km against MAO A
[5] = molecular target: T3, MAO A (amine oxidase [flavin-containing] A) (Homo sapiens, UniProt P21397); test: Michaelis-Menten constant against MAO A.; method in brief: as §1
T3 sequence (P21397 whole entry): T1 sequence (P21397 whole entry)

[6] = molecular target: T2, Amine oxidase [flavin-containing] B; test: Ratio between TN and Km against MAO B; settings: cattle; method in brief: as §2

Compound | TN [1] | TN [2] | Ratio [3] | Ratio [4] | Km [5] | Ratio [6]
CN1CC=C(CCc2cccs2)CC1 | 42 min⁻¹ | 51.9 min⁻¹ | 1059 | 389 | – | –
CN1CC=C(Cc2ccc3ccccc3c2)CC1 | 121 min⁻¹ | 274 min⁻¹ | 326 | 3344 | – | –
CN1CC=C(Cc2cccc3ccccc23)CC1 | 443 min⁻¹ | 89 min⁻¹ | 105 | 2592 | – | –
CN1CC=C(Cc2cccs2)CC1 | 8.4 min⁻¹ | 337 min⁻¹ | 3270 | 175 | – | –
CN1CC=C(CCc2ccsc2)CC1 | 29.7 min⁻¹ | 50.7 min⁻¹ | 890 | 228 | – | –
CN1CC=C(CCc2ccc3ccccc3c2)CC1 | 95.9 min⁻¹ | 79 min⁻¹ | 76 | 2225 | – | –
CN1CC=C(CCc2ccccc2)CC1 | 137 min⁻¹ | 61 min⁻¹ | 1130 | 1120 | – | –
CN1CC=C(CCc2cccc3ccccc23)CC1 | 244 min⁻¹ | 80 min⁻¹ | 62 | 3187 | – | –
CN1CC=C(c2cccs2)CC1 | 5.21 min⁻¹ | 12 min⁻¹ | 71 | 28 | – | –
CN1CC=C(c2ccc3ccccc3c2)CC1 | 10.2 min⁻¹ | 73.5 min⁻¹ | 101 | 2216 | – | –
CN1CC=C(c2ccccc2)CC1 | 20 min⁻¹ | 204 min⁻¹ | 523 | 143 | 140 µM | –
CN1CC=C(c2cccc3ccccc23)CC1 | 140 min⁻¹ | 55 min⁻¹ | 500 | 1893 | – | –
CN1CC=C(Cc2ccsc2)CC1 | 13.3 min⁻¹ | 153 min⁻¹ | 785 | 98 | – | –
CN1CC=C(c2ccsc2)CC1 | 8.14 min⁻¹ | 4.17 min⁻¹ | – | 80 and 160 | – | –
CN1CC=C(Cc2ccccc2)CC1 | 9.2 min⁻¹ | 193 min⁻¹ | 1250 | 139 | – | –
NCc1ccccc1 [BENZYLAMINE] | 10 min⁻¹ | 283 min⁻¹ | 963 | 13 | – | –
NCCC(=O)c1ccccc1N [KYNURAMINE] | 146 min⁻¹ | 165 min⁻¹ | – | 860 | – | 1964
